Publication PMC7919753 (ACS chemical biology, 2020)
“And” between values parts separate entries of the source, which are not always exact repeats. Identical values can stand only once. Like-named read-outs stand apart in the source and are kept apart here. Blank lines part the entries; values can stand above or below the compound they belong to.

Columns and labels:
[1] = system: GBM43 spheroids; assay: 3-D spheroid viability assay, GBM43; type: cell-based, human; conditions: for activity in spheroids (in words): concentration-dependent
[2] = system: SJ-GBM2 spheroids; assay: 3-D spheroid viability assay, SJ-GBM2; type: cell-based, human; conditions: for activity in spheroids (in words): concentration-dependent
[3] = system: GBM10 spheroids; assay: 3-D spheroid viability assay, GBM10; type: cell-based, human; conditions: for activity in spheroids (in words): concentration-dependent
[4] = target: T1, RACK1 (Homo sapiens, UniProt P63244); assay: Cellular thermal shift assay; type: binding; conditions: GBM43 cells, concentration-dependent, 6 h treatment, heated to 45 °C, vs DMSO
How it was run: (§1)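 GBM43 cells were exposed to varying concentrations of test compound, then heated to 45 °C. Protein remaining soluble was detected with target-specific antibodies. GAPDH was probed as a control for non-specific binding.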

[5] = system: astrocytes; assay: Astrocyte monolayer cell proliferation assay; type: cell-based, human; conditions: 2-D monolayer assay, up to 100 μM, 3 days
How it was run: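 Primary human fetal astrocytes were seeded at 8 × 10³/well in DMEM with 10% FBS and 1% penicillin/streptomycin. They were incubated 3 days with DMSO or test compound. MTS reagent was then added and incubated 1 h at 37 °C, and absorbance was read at 490 nm. Run in triplicate.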

[6] = target: T1, RACK1; assay: Thermal proteome profiling in GBM43 cells; type: binding; conditions: 10 μM, six temperatures 37-60 °C, cutoff ΔTm ≥ 3 °C
How it was run: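 GBM43 cells in PBS with protease inhibitors were treated 1 h at 37 °C with 10 µM test compound or DMSO. Fractions of 5 × 10⁶ cells were heated 3 min at 37, 40, 45, 50, 55 or 60 °C, then freeze-thaw lysed and spun at 100,000 × g. Soluble proteins were trypsin-digested and quantified by label-free LC-MS/MS. iBAQ-based melting curves gave ΔTm (treatment − vehicle), with a ≥3.0 cutoff.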

[7] = system: brain microvascular endothelial cells (BMECs); assay: Effect on brain microvascular endothelial cells, 48 h exposure; type: cell-based; conditions: Endothelial cell, read-out: IC50 (effect on BMECs)
[8] = target: GAPDH (Homo sapiens, UniProt P04406); assay: Cellular thermal shift assay; type: binding; conditions: GBM43 cells, concentration-dependent, heated to 45 °C
How it was run: as §1

[9] = Stability in buffer by HPLC; type: physicochemical
[10] = system: brain microvascular endothelial cells (BMECs); assay: Matrigel-based tube formation assay; conditions: Endothelial cell, 8 h, read-out: IC50 (tube formation)
How it was run: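 Primary brain microvascular endothelial cells, 15,000 per well in EGM-2, were seeded on Matrigel pre-solidified 20 min at 37 °C. Test compound was added in DMSO. Tubes were observed every 2 h by brightfield and imaged at 8 h. Total tubule length from six images per treatment was normalised to DMSO. Treatments were compared to DMSO by one-way ANOVA with Dunnett's test.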

[11] = system: Panc10.05 (Pa16C); assay: PDAC 3-D spheroid model, Panc10.05; type: cell-based; conditions: Homo sapiens, Panc1005, read-out: IC50 (cell viability)
How it was run: (§2)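 TdTomato-transduced PDAC cells, kept under 10 passages, were seeded at 1,000 cells/well in ultralow-adherence plates. Medium held 3% reduced-growth-factor Matrigel and 5% FBS. Spheroids were treated on days 4 and 8, and red fluorescence was read on day 12. Percent viability was taken versus media control (mean ± s.d., n = 3). Relative IC50 came from a four-parameter logistic fit by non-linear least squares.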

[12] = system: Panc198 (Pa20C); assay: PDAC 3-D spheroid model, Panc198; type: cell-based, human; conditions: Panc198 PDAC spheroids, concentration-dependent
How it was run: as §2

[13] = system: CD34+ progenitor cells; assay: Colony-forming unit; type: cell-based, human; conditions: colony formation assay, up to 100 μM, day 14
How it was run: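 Purified human umbilical cord blood CD34+ cells were incubated with test compound. They were plated with compound at 2 × 10³ cells per 35 mm dish in MethoCult H4434. Clonogenic progenitor colonies were counted by light microscopy on day 14 after exposure. IC50 came from dose-response curves.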

[14] = system: Pa02C; assay: PDAC 3-D spheroid model, Pa02C; type: cell-based, human; conditions: Pa02C PDAC spheroids, concentration-dependent
How it was run: as §2

[15] = system: GBM43 spheroids; conditions: read-out: IC50 (cell viability); GBM43, standard-of-care comparison; cited from earlier work

Chain of GAPDH (P04406 whole entry): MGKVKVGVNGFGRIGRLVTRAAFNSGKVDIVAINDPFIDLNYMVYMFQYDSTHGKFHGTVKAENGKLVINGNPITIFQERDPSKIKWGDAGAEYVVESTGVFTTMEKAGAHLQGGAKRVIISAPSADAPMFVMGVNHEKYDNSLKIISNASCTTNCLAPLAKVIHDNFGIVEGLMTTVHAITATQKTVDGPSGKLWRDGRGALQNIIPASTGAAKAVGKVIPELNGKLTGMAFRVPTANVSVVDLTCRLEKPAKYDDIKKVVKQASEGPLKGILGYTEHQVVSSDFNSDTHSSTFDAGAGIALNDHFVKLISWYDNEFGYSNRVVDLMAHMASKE

Structure (SMILES): COc1cc2c(cc1NC(=O)C1CCC(=O)N1S(=O)(=O)c1ccc(C)cc1)oc1ccc(Cl)cc12 (stereo not shown) [Compound 26, N-(8-Chloro-2-methoxydibenzo[b,d]furan-3-yl)-5-oxo-1-tosylpyrrolidine-2-carboxamide]
activity in spheroids (in words) ([1]; GBM43 spheroids): no activity
activity in spheroids (in words) [2]: no activity
activity in spheroids (in words) [3]: no activity

Structure (SMILES): COc1cc2c(cc1NC(=O)C1CCC(=O)N1Cc1ccc(C)cc1)oc1ccccc12 (stereo not shown) [Compound 23, N-(2-Methoxydibenzo[b,d]furan-3-yl)-1-(4-methylbenzyl)-5-oxopyrrolidine-2-carboxamide]
activity in spheroids (in words) ([1]; GBM43 spheroids): loss of activity
activity in spheroids (in words) [3]: loss of activity

Structure (SMILES): COc1cc2c(cc1NC(=O)C1CCC(=O)N1S(=O)(=O)c1ccc(C)cc1)oc1cc(Cl)ccc12 (stereo not shown) [Compound 27, N-(7-Chloro-2-methoxydibenzo[b,d]furan-3-yl)-5-oxo-1-tosylpyrrolidine-2-carboxamide]
activity in spheroids (in words) ([1]; GBM43 spheroids): no activity
activity in spheroids (in words) [2]: no activity
activity in spheroids (in words) [3]: no activity

RACK1 abundance after heating (CETSA) [4]: did not affect protein abundance
Structure (SMILES): COc1cc2c(cc1NC(=O)C1CCCN1S(=O)(=O)c1ccc(C)cc1)oc1ccccc12 (stereo not shown) [Compound 22, N-(2-Methoxydibenzo[b,d]furan-3-yl)-1-tosylpyrrolidine-2-carboxamide]
activity in spheroids (in words) ([1]; GBM43 spheroids): loss of activity
activity in spheroids (in words) [3]: loss of activity

thermal shift of RACK1 (ΔTm) [6]: significant thermal shift
IC50 [7]: 3.5 µM
GAPDH abundance after heating (CETSA) [8]: no difference in protein abundance
stability following incubation in buffer [9]: stable
IC50 [10]: ~0.1 µM
IC50 [11]: 26 ± 5.9 µM
Structure (SMILES): COc1cc2c(cc1NC(=O)C1CCC(=O)N1S(=O)(=O)c1ccc(C)cc1)oc1ccccc12 (stereo not shown) [Compound 1, N-(2-Methoxydibenzo[b,d]furan-3-yl)-5-oxo-1-tosylpyrrolidine-2-carboxamide]
effect on cell viability of astrocytes [5]: no effect
inhibition of cell viability ([1]; GBM43 spheroids, single concentration 25 μM): 90%
IC50 ([1]; Homo sapiens, 120 h, read-out: IC50 (cell viability)): 3.7 ± 0.1 µM
activity in spheroid model [12]: no activity
effect on cell viability of CD34+ cells [13]: no effect
activity in spheroid model [14]: no activity

Structure (SMILES): COc1cc2c(cc1NC(=O)C1CCC(=O)N1S(=O)(=O)c1ccc(C(F)(F)F)cc1)oc1ccccc12 (stereo not shown) [Compound 25, N-(2-Methoxydibenzo[b,d]furan-3-yl)-5-oxo-1-((4-(trifluoromethyl)phenyl)sulfonyl)pyrrolidine-2-carboxamide]
fold decrease in IC50 compared to 1 ([1]; GBM43 spheroids): ~10 fold
fold decrease in IC50 compared to 1 [2]: ~10 fold
fold decrease in IC50 compared to 1 [3]: ~10 fold

Structure (SMILES): O=NN(CCCl)C(=O)NC1CCCCC1 [CCNU, lomustine, reference compound]
inhibition of cell viability ([1]; GBM43 spheroids, at 100 μM): about 50%
inhibition of cell viability ([3]; at 100 μM): about 50%

Structure (SMILES): COc1cc2c(cc1NC(=O)C1CCC(=O)N1)oc1ccccc12 (stereo not shown) [Compound 24, N-(2-Methoxydibenzo[b,d]furan-3-yl)-5-oxopyrrolidine-2-carboxamide]
activity in spheroids (in words) ([1]; GBM43 spheroids): loss of activity
activity in spheroids (in words) [3]: loss of activity

Structure (SMILES): Cn1nnc2c(C(N)=O)ncn2c1=O [temozolomide]
IC50 [15]: 244 µM and ~250 µM
